Results reported in EPA's CvTdb concentration-time database.

Legend:
[1] = test system: Rat; assay: concentration in plasma after dosing; settings: 0.25 h; dosed: Primidone; 80 mg/kg; oral; Female; Harlan Sprague-Dawley
[2] = test system: Rat; assay: concentration in plasma after dosing; settings: 6 h; dosed: Primidone; 130 mg/kg; oral; Female; F344
[3] = test system: Rat; assay: concentration in plasma after dosing; settings: dosed: 2-Hydroxy-4-methoxybenzophenone, 250 mg/kg, oral, Male, F344
[4] = test system: Mouse; assay: concentration in plasma after dosing; settings: 10 min; dosed: 2-Hydroxy-4-methoxybenzophenone; 250 mg/kg; oral; Male; B6C3F1
[5] = test system: Rat; assay: concentration in plasma after dosing; settings: 0.25 h; dosed: 2-Hydroxy-4-methoxybenzophenone; 500 mg/kg; oral; Female; F344
[6] = test system: Rat; assay: concentration in plasma after dosing; settings: dosed: 2-Hydroxy-4-methoxybenzophenone, 500 mg/kg, oral, Male, F344
[7] = test system: rat; assay: concentration in blood after dosing; negative times count back from the end of exposure; settings: dosed: trichloroethylene, 50 ppm, inhalation, duration: 4 hr, male, Sprague Dawley
[8] = test system: Rat; assay: concentration in plasma after dosing; settings: dosed: Methyleugenol, 37 mg/kg, oral, Male, F344/N
[9] = test system: Rat; assay: concentration in plasma after dosing; settings: dosed: Methyleugenol, 37 mg/kg, oral, Male, F344/N; remark: listed apart in the source
[10] = test system: human; assay: amount in urine after dosing (umol)
Summary of the method: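 Data points giving concentration or amount against time came from published in vivo toxicokinetic studies and from two structured collections. PubMed searching, classifier screening and manual review located the studies. Most points were digitised from plot screenshots using WebPlotDigitizer, the rest were copied from tables, and all keep their reported units.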

[11] = test system: Rat; assay: concentration in plasma after dosing; settings: 0.5 h; dosed: alpha-Thujone; 25 mg/kg; oral; Female; Harlan Sprague Dawley
[12] = test system: Rat; assay: concentration in brain after dosing; settings: 0.5 h; dosed: alpha-Thujone; 25 mg/kg; oral; Female; Harlan Sprague Dawley
[13] = test system: Rat; assay: concentration in brain after dosing; settings: 5 min; dosed: alpha-Thujone; 50 mg/kg; oral; Female; Harlan Sprague Dawley
[14] = test system: Rat; assay: concentration in brain after dosing; settings: 0.5 h; dosed: alpha-Thujone; 25 mg/kg; oral; Male; Harlan Sprague Dawley
[15] = test system: Rat; assay: concentration in plasma after dosing; settings: 5 min; dosed: alpha-Thujone; 25 mg/kg; oral; Male; Harlan Sprague Dawley
[16] = test system: Rat; assay: concentration in plasma after dosing; settings: 5 min; dosed: alpha-Thujone; 25 mg/kg; oral; Male; Harlan Sprague Dawley; remark: listed apart in the source
[17] = test system: Rat; assay: concentration in brain after dosing; settings: 5 min; dosed: alpha-Thujone; 50 mg/kg; oral; Female; Harlan Sprague Dawley; remark: listed apart in the source
[18] = test system: Rat; assay: concentration in brain after dosing; settings: 12 h; dosed: Perfluorohexane-1-sulphonic acid – potassium salt; 16 mg/kg; oral; Female; F344
[19] = test system: Rat; assay: concentration in plasma after dosing; settings: 1 h; dosed: Perfluorohexane-1-sulphonic acid – potassium salt; 16 mg/kg; oral; Male; F344
[20] = test system: Rat; assay: concentration in liver after dosing; settings: 12 h; dosed: Perfluorohexane-1-sulphonic acid – potassium salt; 16 mg/kg; oral; Female; F344
[21] = test system: Rat; assay: concentration in plasma after dosing; settings: dosed: Pyridine, 5 mg/kg, iv, Male, F344

CCC1(c2ccccc2)C(=O)NCNC1=O [Primidone]
Settings | concentration in plasma [ng/mL]
[1] | 12500
[2] | 58400

O=C(c1ccccc1)c1ccc(O)cc1O [2,4-Dihydroxybenzophenone]
concentration in plasma [ng/mL]
Settings | 3 h | 10 h | 10 min
[3] | 71.8 | – | 40.9
[6] | – | 203 | 55.1

Settings | concentration in plasma [ng/mL]
[4] | 415
[5] | 781

OCC(Cl)(Cl)Cl [trichloroethanol (free)]
[7]
Settings | concentration in blood [ng/mL]
0.1894 h | 1660
0.429 h | 1600
0.9471 h | 1580
1.964 h | 1500
3.996 h | 1440
5.928 h | 1510
7.943 h | 1140
9.955 h | 1050
11.95 h | 1030
13.94 h | 1040
15.88 h | 449
17.91 h | 747

[7], during exposure
Settings | concentration in blood [ng/mL]
-180 s | 1690
-2.968 h | 427
-1.958 h | 1200
-1.022 h | 1260

C=CCc1ccc(OC)c(OC)c1 [Methyleugenol]
concentration in plasma [ng/mL]
Settings | 1 h | 1.5 h | 5 h | 8 h
[8] | – | 148 | – | 8.19
[9] | 59.2 | – | 18.6 | –

CC(C)(O)CO [2-methyl-1,2-propanediol]
amount in urine, [10], inhalation, duration: 4 hr
Settings | dosed: ethyl tert-butyl ether | dosed: methyl tert-butyl ether
0 h, 4.5 ppm | 0.545 | 1.1
0.1089 h, 38.7 ppm | – | 7.53
0.1579 h, 40.6 ppm | 3.98 | –
5.975 h, 4.5 ppm | 2.4 | –
6 h, 40.6 ppm | 14.9 | –
6.195 h, 38.7 ppm | – | 37
6.261 h, 4.5 ppm | – | 3.42
11.95 h, 38.7 ppm | – | 45.2
12 h, 40.6 ppm | 24.1 | –
12.1 h, 4.5 ppm | – | 4.96
12.15 h, 4.5 ppm | 2.89 | –
18 h, 40.6 ppm | 19.9 | –
18.07 h, 4.5 ppm | 3.11 | –
18.16 h, 4.5 ppm | – | 2.54
18.22 h, 38.7 ppm | – | 35.6
23.96 h, 38.7 ppm | – | 26
24 h, 4.5 ppm | – | 3.2
24 h, 40.6 ppm | 12.5 | –
24.03 h, 4.5 ppm | 2.35 | –
29.89 h, 40.6 ppm | 7.97 | –
30.14 h, 38.7 ppm | – | 28.1
30.16 h, 4.5 ppm | – | 2.54
30.2 h, 4.5 ppm | 1.53 | –
35.98 h, 38.7 ppm | – | 17.1
36 h, 4.5 ppm | – | 1.32
36.11 h, 40.6 ppm | 7.37 | –
36.16 h, 4.5 ppm | 1.04 | –
42.11 h, 40.6 ppm | 4.98 | –
42.12 h, 4.5 ppm | 0.655 | –
42.15 h, 38.7 ppm | – | 8.9
42.16 h, 4.5 ppm | – | 0.662
48 h, 38.7 ppm | – | 5.48
48.11 h, 40.6 ppm | 3.19 | –
48.3 h, 4.5 ppm | 0.6 | –
54.05 h, 40.6 ppm | 2.39 | –
54.07 h, 38.7 ppm | – | 4.79
60.03 h, 38.7 ppm | – | 3.42
60.16 h, 40.6 ppm | 2.19 | –
66.09 h, 38.7 ppm | – | 3.42
66.11 h, 40.6 ppm | 1.59 | –
71.95 h, 38.7 ppm | – | 1.37
72.05 h, 40.6 ppm | 1.59 | –

amount in urine, [10], dosed: methyl tert-butyl ether, oral
Settings | 5 mg | 15 mg
0 h | 0.0411 | –
5.848 h | – | 2.13
6.268 h | 0.795 | –
12.12 h | 1.23 | 3.38
17.99 h | – | 2.7
18.39 h | 1.15 | –
24.17 h | – | 1.82
24.44 h | 0.658 | –
30.03 h | – | 1.82
30.29 h | 0.616 | –
36.11 h | – | 1.02
36.35 h | 0.384 | –
41.98 h | – | 0.46
42.2 h | 0.233 | –
48.05 h | – | 0.462
48.26 h | 0.123 | –
53.91 h | – | 0.224
54.42 h | 0.123 | –
59.78 h | – | 0.146
60.27 h | 0.0411 | –
65.95 h | – | 0.0276

CC(C)[C@]12CC(=O)[C@H](C)[C@H]1C2 [alpha-Thujone]
Settings | concentration in brain [ng/g] | concentration in plasma [ng/mL]
[11] | – | 305
[12] | 987 | –
[13] | 105 | –
[14] | 359 | –
[15] | – | 1170
[16] | – | 247
[17] | 3080 | –

O=S(=O)([O-])C(F)(F)C(F)(F)C(F)(F)C(F)(F)C(F)(F)C(F)(F)F.[K+] [Perfluorohexane-1-sulphonic acid – potassium salt]
Settings | concentration in brain [ng/g] | concentration in liver [ng/g] | concentration in plasma [ng/mL]
[18] | 1520 | – | –
[19] | – | – | 55600
[20] | – | 70300 | –

c1ccncc1 [Pyridine]
[21]
Settings | concentration in plasma [ng/mL]
0.5 h | 2590
8 h | 881
